These results are taken from the array DNA melting data of Ke et al. (doi:10.1101/2024.01.08.574731).

Data set [1] can be described thus: melting temperature; fluorescence melt of hairpins on a sequencing array, two-state fit, raised by 9.35 °C to match UV melts. Conditions: sodium 0.088 M. An outline of the steps:
(§1)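 With Cy3 and quencher oligos annealed, library hairpins on a sequenced MiSeq flow cell were imaged for Cy3 fluorescence in 50 mM Na-HEPES pH 8.0, 25 mM NaCl, in 2.5 °C steps up to 60 °C. Melting temperature and folding enthalpy were derived from bootstrapped two-state fits of signals normalised to pre-quench Cy3 and to control constructs. Four replicates were combined by inverse variance, with fitted temperatures raised by 9.35 °C to match UV melts.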

Data set [2] is described as follows: folding enthalpy; higher = less favourable; fluorescence melt of hairpins on a sequencing array, two-state fit. Particulars: sodium 0.088 M. An outline of the steps: as §1

For the sequence GCCTGGTCGAAAGACGGC (((..(((....)))))), the Tm in data set [1] is 52.2 °C. Besides, the folding enthalpy in data set [2] is -106 kJ/mol.
With GCCTGTCGAAAGACCGGC (((.(((....))).))), in data set [1], the Tm came out at 55.8 °C. The folding enthalpy in data set [2] was -165 kJ/mol.
In the same order, the values of GCCTGTCGAAAGACGGC (((.(((....)))))) are 56.5 °C and -130 kJ/mol.
For GCCTGTGCGAAAGCAGGC (((..(((....)))))), the Tm in data set [1] amounted to 56.5 °C. In addition, the folding enthalpy in data set [2] is -111 kJ/mol.
Regarding GCCTGTGGAAACGCAGGC (((((.(....).))))), in data set [1], the Tm was found to be 59.9 °C. Also, the folding enthalpy in data set [2] was -159 kJ/mol.
In the same order, the values of GCCTGTGGAAACGTAGGC ((((..(....)..)))) are 48.2 °C and -117 kJ/mol.
In the same order, the values of GCCTTACGAAAGTACGGC (((.(((....))).))) are 52.2 °C and -195 kJ/mol.
The matching figures for GCCTTAGGAAACTAAGAC (.(((((....))))).): 30.1 °C and -57.8 kJ/mol.
With GCCTTCGAAAGAAAGGC ((((((....))).))), the Tm in data set [1] is 54 °C. Moreover, in data set [2], the folding enthalpy is -127 kJ/mol.
The matching figures for GCCTTCGAAAGAACTGGC ((((((....)))..))): 35.7 °C and -91.7 kJ/mol.
For GCCTTCGAAAGAAGCGGC ((((((....)))..))), in data set [1], the Tm stood at 47.2 °C. The folding enthalpy in data set [2] is -75.9 kJ/mol.
The matching figures for GCCTTCGAAAGAAGGGGC ((((((....)))..))): 53.8 °C and -74.6 kJ/mol.
The matching figures for GCCTTCGGAAACGAGGGC (((.(((....))).))): 56.7 °C and -141 kJ/mol.
For GCCTTCTCGAAAGAGGGC (((..(((....)))))), the Tm in data set [1] came to 44.3 °C. The folding enthalpy in data set [2] is -99.4 kJ/mol.
In the same order, the values of GCCTTGCGAAAGCAAAGC ((.((((....)))).)) are 55.9 °C and -62.5 kJ/mol.
In the same order, the values of GCCTTGCGAAAGCAACGC ((.((((....)))).)) are 54.7 °C and -60 kJ/mol.
In the same order, the values of GCCTTGCGAAAGCAATGC ((.((((....)))).)) are 56.9 °C and -72.9 kJ/mol.
Turning to GCCTTGCGAAAGCACAGC ((..(((....)))..)), the Tm in data set [1] was 45.1 °C. The folding enthalpy in data set [2] was -31.3 kJ/mol.
GCCTTGCGAAAGCACGGC (((.(((....))).))): the Tm in data set [1] stood at 57.8 °C. The folding enthalpy in data set [2] was -207 kJ/mol.
In the same order, the values of GCCTTGCGAAAGCATGGC (((.(((....))).))) are 62.1 °C and -187 kJ/mol.
In the same order, the values of GCCTTGCGAAAGCGTGGC (((..((....))..))) are 60.3 °C and -95.4 kJ/mol.
Turning to GCCTTGCGAAAGCTATGC ((.(.((....)).).)), the Tm in data set [1] was 44.5 °C. For the same sequence, in data set [2], the folding enthalpy was -35.5 kJ/mol.
For the sequence GCCTTGGCGAAAGCCGGC (((..(((....)))))), in data set [1], the Tm is 56.9 °C. In addition, the folding enthalpy in data set [2] was -53.8 kJ/mol.
The matching figures for GCCTTTCGAAAGAACGGC (((.(((....))).))): 48.8 °C and -165 kJ/mol.
The matching figures for GCCTTTGGAAACAAAAGC ((.((((....)))).)): 29.3 °C and -51 kJ/mol.
The matching figures for GCCTTTGGAAACAAAGAC (.(((((....))))).): 34.7 °C and -91.5 kJ/mol.
With GCCTTTGGAAACAAAGGC (((((((....))))))), the Tm in data set [1] stood at 66.7 °C. Also, the folding enthalpy in data set [2] is -160 kJ/mol.
On to GCGAAAATCGC ((((...)))), for which the Tm in data set [1] was found to be 45 °C. Besides, the folding enthalpy in data set [2] is -58.9 kJ/mol.
The matching figures for GCGAAACATCGC ((((....)))): 48.7 °C and -89.8 kJ/mol.
The matching figures for GCGAAACGAAAGTTACGC (((.(((....))).))): 58.6 °C and -168 kJ/mol.
In the same order, the values of GCGAAACGAAAGTTCGC (((.(((....)))))) are 62.7 °C and -138 kJ/mol.
Take GCGAAACGAAAGTTGCGC (((.(((....))).))): the Tm in data set [1] stood at 65.7 °C. The folding enthalpy in data set [2] is -150 kJ/mol.
The matching figures for GCGAAAGGAAACTCTCGC ((((.((....)).)))): 38.3 °C and -117 kJ/mol.
In the same order, the values of GCGAAAGGAAACTTTCAC (.(((((....))))).) are 32.6 °C and -80.1 kJ/mol.
Turning to GCGAAAGGAAACTTTCGC (((((((....))))))), the Tm in data set [1] was determined as 64.6 °C. Further, in data set [2], the folding enthalpy was -185 kJ/mol.
The matching figures for GCGAAAGGAAACTTTTGC ((.((((....)))).)): 45.9 °C and -134 kJ/mol.
The matching figures for GCGAACAATCGC ((((....)))): 39.9 °C and -76.4 kJ/mol.
The matching figures for GCGAACAGTCGC ((((....)))): 42.1 °C and -68.4 kJ/mol.
